Measured values collected from several papers.
Target: Myosin light chain kinase 2, skeletal/cardiac muscle (MYLK2, Homo sapiens, UniProt Q9H1R3)

| SMILES | effect on | technique | concentration | remaining binding |
| --- | --- | --- | --- | --- |
| O=C(NCCCN1CCOCC1)c1ccc(Nc2ncc(Cl)c(-c3ccc(Cl)s3)n2)cc1 | binding | competition with immobilised ligand | 1 µM | 12% |
| CN(C)c1ncc(F)c(-c2cnn3ncccc23)n1 | binding | – | 1 µM | 100% |
| Cc1nc(C2CCN(C(=O)c3ccc(OC(F)(F)F)cc3N)CC2)c2ncc(N3CCN(C)CC3)cc2n1 | cell-free assay | competition with immobilised ligand | 1 µM | 87% |
| C[C@@H](c1ccc(-n2cnc3c(N)ncnc32)cc1)N1CCc2nn(C)c(Cc3ccccc3)c2C1=O | binding | competition with immobilised ligand | 0.1 µM | 85% |
| O=C(c1ccc(Nc2nccc(-c3cc4ccccc4s3)n2)cc1)N1CCC(N2CCCC2)CC1 | binding | competition with immobilised ligand | 1 µM | 0.8% |
| CCC(=O)N[C@@H]1CC[C@H](C(=O)N(C)c2ccc(-c3nc4ccccc4o3)cc2)C1 | cell-free assay | competition with immobilised ligand | 1 µM | 79% |
| C[C@@H]1CCN(c2nccc(-c3cnn4ncccc34)n2)C1 | binding | – | 1 µM | 86% |
| COc1ccc2cc(OCC3(C(=O)O)CN(C(=O)c4ccc(F)cc4)C3)ccc2c1 | cell-free assay | competition with immobilised ligand | 1 µM | 100% |
| COc1cnc(Nc2cccc(S(N)(=O)=O)c2)nc1N1CCN(c2ccccc2)C(=O)C1 | binding | competition with immobilised ligand | 1 µM | 100% |
| CC(=O)C1=C(C)N(c2cccc(C(F)(F)F)c2)C(=O)N[C@@H]1c1ccc(C#N)nc1 | cell-free assay | competition with immobilised ligand | 1 µM | 100% |
| CN(CCCC(F)(F)F)c1nccc(-c2cnn3ncccc23)n1 | binding | – | 1 µM | 98% |
| O=C(NCC1CCOCC1)c1n[nH]cc1NC(=O)c1c(F)cccc1F | binding | competition with immobilised ligand | 1 µM | 100% |
| CS(=O)(=O)c1cc(C2(NC(=O)c3cncc4c3cnn4-c3ccc(F)cc3)CC2)ccn1 | cell-free assay | competition with immobilised ligand | 1 µM | 100% |
| CNC(=O)[C@@H]1CC[C@@H](n2c(-c3ccc4cnccc4c3)nc3ccc(C(=O)NCc4cccc(C(N)=O)c4)cc32)C1 | binding | competition with immobilised ligand | 1 µM | 100% |
| N[C@H]1CCN(c2nccc(-c3cnn4ncccc34)n2)C1 | binding | – | 1 µM | 92% |
| CCOC(=O)c1cc2cc(-c3cc(C(=O)NCc4ccc(C(=O)O)cc4)nn3C)ccc2[nH]1 | cell-free assay | competition with immobilised ligand | 0.1 µM | 89% |
| O=C(NCCCN1CCOCC1)c1ccc(Nc2nccc(-c3cc4ccccc4s3)n2)cc1 | binding | competition with immobilised ligand | 1 µM | 9.1% |
| COc1ccnn2ncc(-c3ccnc(N(C)C)n3)c12 | binding | – | 1 µM | 96% |
| c1cncc(-c2cccc(Nc3nccc(NC4CCCCC4)n3)c2)c1 | binding | competition with immobilised ligand | 10 µM | 70% |
| Cc1cnn2ncc(-c3ccnc(N(C)C)n3)c2c1 | binding | – | 1 µM | 100% |
| C=CC(=O)N1CCC(C(=O)NCC(=O)N2CCN(c3nc(-c4cnc(N)nc4C(F)F)nc(N4CCOCC4)n3)CC2)CC1 | binding | competition with immobilised ligand | 1 µM | 97% |
